Source: ChEMBL document CHEMBL3875151, “Design, synthesis, biological evaluation and molecular docking study on peptidomimetic analogues of XK469” (Eur J Med Chem, 2016)
Calls of active or inactive are those of the source. The rule behind the calls is not given here.

Columns and labels:
[1] = Antiproliferative activity against human K562 cells after 48 hrs by MTT assay; format: functional, cell-based; details: K562, 48 h
Summary of the method: (§1)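 Cells kept in RPMI-1640 with 10% heat-inactivated FBS, 37°C, 5% CO2. 10^4 cells/well seeded, compounds (dissolved in DMSO or PBS, diluted in medium) added after 4 h at final 200, 150, 100, 50 and 10 μM for 48 h. MTT then 4 h, formazan dissolved in DMSO, OD 570 nm. Growth inhibition vs medium control; IC50 from inhibition ratios; three independent experiments in triplicate.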

[2] = Antiproliferative activity against human HeLa cells after 48 hrs by MTT assay; format: functional, cell-based; summary of the method: as §1
[3] = Antiproliferative activity against human MCF7 cells after 48 hrs by MTT assay; format: functional, cell-based; details: MCF7, 48 h; summary of the method: as §1
Mus musculus [4] = test: Toxicity in Balb/c mouse xenografted with […] cells assessed as body weight at 10 mg/kg/day, ig administered 6 days per week for two consecutive weeks (reference value: 20.17 +/- 3.66 g); format: organism-based; details: in vivo, po, 144 h
[5] = Anti-metastatic activity against H22 cells xenografted in Balb/c mouse assessed as lung weight at 10 mg/kg/day, ig administered 6 days per week for two consecutive weeks measured on day 12 post last dose (reference value: 0.287 +/- 0.117 g); format: functional
[6] = Anti-metastatic activity against H22 cells xenografted in Balb/c mouse assessed as inhibition of metastasized nodes on lung surface at 10 mg/kg/day, ig administered 6 days per week for two consecutive weeks measured on day 13 post dose by microscopic method relative to control; format: functional; details: po
Summary of the method: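 BALB/c mice (18~22 g, both sexes) injected via tail vein with 6 × 10^6 H22 ascites cells. After 24 h, randomized into groups of 10. Compounds given intragastrically at 10 mg/kg in 0.5% CMC-Na (2 mg/ml), vehicle to controls. Lung-surface metastatic nodes counted under microscope; inhibition rate from mean node counts vs vehicle group.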

Mus musculus [7] = test: Toxicity in Balb/c mouse xenografted with […] cells assessed as mouse survival at 10 mg/kg/day, ig administered 6 days per week for two consecutive weeks; format: organism-based; details: in vivo, po, 144 h
Summary of the method: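 H22 hepatocarcinoma ascites from BALB/c donor mice was diluted 1:4 in saline (3 × 10^7 cells/ml), and 0.2 mL (6 × 10^6 cells) was injected via tail vein into BALB/c mice weighing 18~22 g. After 24 h, mice were weighed and randomised into 7 groups of 10, half of each sex. Compound was given intragastrically at 2 mg/ml in 0.5% CMC-Na, with vehicle controls. Surviving animals were counted against the original number per group.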

[8] = Antiproliferative activity against human NCI60 cells after 48 hrs by SRB assay; format: functional, cell-based; details: NCI60, 48 h
[9] = target: DNA topoisomerase 2-alpha (Homo sapiens) (UniProt P11388); test: Inhibition of human topoisomerase-2 alpha-mediated kinetoplast DNA decatenation at 3.15 to 200 uM after 15 mins by ethidium bromide staining based agarose gel electrophoresis
Sequence of DNA topoisomerase 2-alpha (Homo sapiens) (P11388 whole entry): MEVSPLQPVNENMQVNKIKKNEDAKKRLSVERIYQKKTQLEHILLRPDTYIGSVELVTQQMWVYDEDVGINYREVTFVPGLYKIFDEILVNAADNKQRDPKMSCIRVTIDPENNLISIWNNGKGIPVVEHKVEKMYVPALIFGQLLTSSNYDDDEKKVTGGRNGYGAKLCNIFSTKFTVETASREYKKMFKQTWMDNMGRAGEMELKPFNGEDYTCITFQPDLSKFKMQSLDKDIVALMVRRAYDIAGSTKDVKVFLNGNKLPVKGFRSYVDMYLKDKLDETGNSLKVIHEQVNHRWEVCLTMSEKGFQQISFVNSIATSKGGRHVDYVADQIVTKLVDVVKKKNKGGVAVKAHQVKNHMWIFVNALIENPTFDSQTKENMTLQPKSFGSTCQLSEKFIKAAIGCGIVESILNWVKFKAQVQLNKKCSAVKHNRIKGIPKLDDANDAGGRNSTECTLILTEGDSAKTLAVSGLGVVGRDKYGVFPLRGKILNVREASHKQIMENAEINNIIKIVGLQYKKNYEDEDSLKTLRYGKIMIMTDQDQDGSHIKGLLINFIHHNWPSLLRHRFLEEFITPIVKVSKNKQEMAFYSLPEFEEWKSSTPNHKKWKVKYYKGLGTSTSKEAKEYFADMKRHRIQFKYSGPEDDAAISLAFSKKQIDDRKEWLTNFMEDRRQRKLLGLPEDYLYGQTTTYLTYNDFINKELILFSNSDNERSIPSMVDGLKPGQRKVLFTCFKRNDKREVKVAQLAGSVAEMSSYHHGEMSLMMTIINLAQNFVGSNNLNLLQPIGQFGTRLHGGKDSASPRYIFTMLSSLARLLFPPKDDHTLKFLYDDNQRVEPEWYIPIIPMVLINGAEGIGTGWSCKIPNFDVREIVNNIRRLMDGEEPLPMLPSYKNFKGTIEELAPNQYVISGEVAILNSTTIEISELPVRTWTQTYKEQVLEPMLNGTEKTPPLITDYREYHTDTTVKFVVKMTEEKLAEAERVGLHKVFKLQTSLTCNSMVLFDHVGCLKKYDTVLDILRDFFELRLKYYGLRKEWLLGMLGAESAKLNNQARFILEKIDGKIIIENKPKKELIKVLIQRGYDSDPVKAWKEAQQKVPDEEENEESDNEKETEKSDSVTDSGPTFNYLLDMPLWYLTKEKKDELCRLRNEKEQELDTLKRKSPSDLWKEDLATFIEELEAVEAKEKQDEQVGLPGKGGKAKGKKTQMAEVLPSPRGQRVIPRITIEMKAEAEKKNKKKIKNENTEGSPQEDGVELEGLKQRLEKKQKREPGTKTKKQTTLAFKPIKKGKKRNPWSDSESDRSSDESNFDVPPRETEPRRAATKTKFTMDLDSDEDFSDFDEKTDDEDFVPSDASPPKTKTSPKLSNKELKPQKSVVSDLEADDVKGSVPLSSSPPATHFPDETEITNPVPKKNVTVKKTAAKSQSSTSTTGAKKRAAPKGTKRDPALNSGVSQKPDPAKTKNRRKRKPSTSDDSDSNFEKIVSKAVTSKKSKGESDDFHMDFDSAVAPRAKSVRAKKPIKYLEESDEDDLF
Summary of the method: (§2)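 Human topo IIα (0.5 units) with 20 µg/mL kDNA in 50 mM Tris-HCl pH 8.0, 0.5 mM DTT, 10 mM MgCl2, 2 mM ATP. Compounds at 3.15, 12.5, 50 and 200 µM, 15 min at 37°C; stopped with SDS/glycerol. Products run on 1% agarose, 50 V, 50 min, ethidium bromide-stained, viewed under UV. Controls without enzyme and without inhibitor; etoposide reference.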

[10] = target: DNA topoisomerase 2-alpha (Homo sapiens) (UniProt P11388); test: Inhibition of human topoisomerase-2 alpha-mediated kinetoplast DNA decatenation at 3.15 to 200 uM after 15 mins by ethidium bromide staining based agarose gel electrophoresis relative to etoposide; summary of the method: as §2
[11] = target: DNA topoisomerase 2-alpha (Homo sapiens) (UniProt P11388); test: Inhibition of human topoisomerase-2 alpha-mediated kinetoplast DNA decatenation after 15 mins by ethidium bromide staining based agarose gel electrophoresis; summary of the method: as §2

Compound | IC50 [1] [µM] | IC50 [2] [µM] | IC50 [3] [µM] | also measured
CCCCCCCCCCCCNc1nc2ccccc2nc1Oc1ccc(C(=O)N[C@H](C(=O)O)[C@H](C)CC)cc1 | 21.5 | 35.5 | 30.4 | –
CCCCCCCCCCCCNc1nc2ccccc2nc1Oc1ccc(C(=O)N[C@@H](C)C(=O)OC)cc1 | 26.7 | 28.5 | 33.8 | –
CC(C)(C)Nc1nc2ccccc2nc1Oc1ccc(C(=O)NCC(=O)O)cc1 | > 50 | > 50 | > 50 | –
CC[C@@H](C)[C@H](NC(=O)c1ccc(Oc2nc3ccccc3nc2NC(C)(C)C)cc1)C(=O)O | 18.3 | 13.4 | 11.3 | Activity (Mus musculus [4]): 21.84 g; Activity [5]: 0.211 g; inhibition in vivo at 10 mg/kg/day [6]: 27.6%; Activity (Mus musculus [7]): Non-Toxic
Cc1nc2ccc(Cl)cc2nc1Oc1ccc(C(=O)N[C@@H](CC(C)C)C(=O)O)cc1 | 14.5 | 16.4 | 15.1 | Activity (Mus musculus [4]): 23.25 g; Activity [5]: 0.254 g; inhibition in vivo at 10 mg/kg/day [6]: 14.8%; Activity (Mus musculus [7]): Non-Toxic
COC(=O)[C@H](CC(C)C)NC(=O)c1ccc(Oc2nc3ccccc3nc2C)cc1 | 22.6 | 21.6 | 25.5 | –
Cc1nc2ccccc2nc1Oc1ccc(C(=O)N[C@@H](CC(C)C)C(=O)O)cc1 | 19.5 | 17.3 | 14.7 | Activity (Mus musculus [4]): 22.46 g; Activity [5]: 0.238 g; inhibition in vivo at 10 mg/kg/day [6]: 11%; Activity (Mus musculus [7]): Non-Toxic
COC(=O)[C@H](Cc1ccccc1)NC(=O)c1ccc(Oc2nc3ccccc3nc2NC(C)(C)C)cc1 | 10.3 | > 50 | > 50 | –
COC(=O)CNC(=O)c1ccc(Oc2nc3ccccc3nc2NC(C)(C)C)cc1 | > 50 | > 50 | > 50 | –
COC(=O)[C@H](C)NC(=O)c1ccc(Oc2nc3ccccc3nc2C)cc1 | 45.5 | 32.2 | 38.4 | –
COC(=O)[C@H](CC(C)C)NC(=O)c1ccc(Oc2nc3ccc(Cl)cc3nc2C)cc1 | 32.6 | 37.6 | 22.8 | –
CC(C)(C)Nc1nc2ccccc2nc1Oc1ccc(C(=O)N[C@@H](Cc2ccccc2)C(=O)O)cc1 | 15.2 | 20.5 | 25.3 | –
Cc1nc2cc(Cl)ccc2nc1Oc1ccc(C(=O)N[C@@H](C)C(=O)O)cc1 | 20.9 | 30 | 19.4 | –
C[C@@H](Oc1ccc(Oc2cnc3ccc(Cl)cc3n2)cc1)C(=O)O [R(+)XK469] | – | – | – | IC50 [8]: 70 µM
COC(=O)[C@H](CC(C)C)NC(=O)c1ccc(Oc2nc3cc(Cl)ccc3nc2C)cc1 | 22 | 18.6 | 19.1 | –
Cc1nc2ccc(Cl)cc2nc1Oc1ccc(C(=O)N[C@@H](Cc2ccccc2)C(=O)O)cc1 | 21.5 | 20.2 | 20.2 | –
CC(C)C[C@H](NC(=O)c1ccc(Oc2nc3ccccc3nc2NC(C)(C)C)cc1)C(=O)O | 42.3 | 39.2 | 40.3 | –

Compound | IC50 [1] [µM] | IC50 [2] [µM] | IC50 [3] [µM] | also measured
Cc1nc2ccccc2nc1Oc1ccc(C(=O)N[C@@H](C)C(=O)O)cc1 | 28.1 | 22.3 | 25.6 | –
COC(=O)[C@H](C)NC(=O)c1ccc(Oc2nc3ccccc3nc2NC(C)(C)C)cc1 | 42.2 | 55.2 | 38.4 | –
COc1cc([C@@H]2c3cc4c(cc3[C@@H](O[C@@H]3O[C@@H]5CO[C@@H](C)O[C@H]5[C@H](O)[C@H]3O)[C@H]3COC(=O)[C@H]23)OCO4)cc(OC)c1O | – | – | – | inhibition [9]: Active
CCCCCCCCCCCCNc1nc2ccccc2nc1Oc1ccc(C(=O)N[C@@H](Cc2ccccc2)C(=O)OC)cc1 | 30.5 | 34.4 | 33.4 | –
COC(=O)[C@H](CC(C)C)NC(=O)c1ccc(Oc2nc3ccccc3nc2NC(C)(C)C)cc1 | > 50 | > 50 | > 50 | –
C[C@H](NC(=O)c1ccc(Oc2nc3ccccc3nc2NC(C)(C)C)cc1)C(=O)O | 26.4 | 23.4 | 29.4 | –
COC(=O)[C@H](C)NC(=O)c1ccc(Oc2nc3ccc(Cl)cc3nc2C)cc1 | 26 | 42.5 | 33.8 | –
Cc1nc2cc(Cl)ccc2nc1Oc1ccc(C(=O)N[C@@H](CC(C)C)C(=O)O)cc1 | 21.3 | 25 | 17.4 | –
CCCCCCCCCCCCNc1nc2ccccc2nc1Oc1ccc(C(=O)N[C@H](C(=O)OC)[C@H](C)CC)cc1 | 30.8 | 40.3 | 43.3 | –
CC[C@@H](C)[C@H](NC(=O)c1ccc(Oc2nc3ccccc3nc2C)cc1)C(=O)OC | 38.3 | > 50 | 36.1 | –
COc1cccc2c1C(=O)c1c(O)c3c(c(O)c1C2=O)C[C@@](O)(C(=O)CO)C[C@@H]3O[C@H]1C[C@H](N)[C@H](O)[C@H](C)O1 [DOXORUBICIN] | 13.5 | 11.5 | – | Activity (Mus musculus [4]): 23.32 g; Activity [5]: 0.217 g; inhibition in vivo at 10 mg/kg/day [6]: 59.9%
COC(=O)[C@H](Cc1ccccc1)NC(=O)c1ccc(Oc2nc3cc(Cl)ccc3nc2C)cc1 | 27.5 | 28.8 | 25.5 | –
CC[C@@H](C)[C@H](NC(=O)c1ccc(Oc2nc3ccccc3nc2NC(C)(C)C)cc1)C(=O)OC | 38.7 | 31.9 | 33.4 | –
CCCCCCCCCCCCNc1nc2ccccc2nc1Oc1ccc(C(=O)N[C@@H](Cc2ccccc2)C(=O)O)cc1 | 7.37 | 9.19 | 6.79 | Activity (Mus musculus [4]): 20.85 g; fold change (FC) [10]: 4; inhibition [9]: Active; Activity [5]: 0.197 g; inhibition in vivo at 10 mg/kg/day [6]: 33.7%
CCCCCCCCCCCCNc1nc2ccccc2nc1Oc1ccc(C(=O)N[C@@H](C)C(=O)O)cc1 | 3.28 | 6.24 | 4.11 | Activity (Mus musculus [4]): 24.62 g; inhibition [11]: Dose-dependent effect; Activity [5]: 0.23 g; inhibition in vivo at 10 mg/kg/day [6]: 42.5%
CC[C@@H](C)[C@H](NC(=O)c1ccc(Oc2nc3ccccc3nc2C)cc1)C(=O)O | 30.5 | 33.2 | 35.7 | –
